Active and inactive are the calls of the source. The rule behind the calls is not given here.
Columns and labels:
[1] = molecular target: T1, Calpain-1 catalytic subunit (Homo sapiens, UniProt P07384); assay: Inhibition of human erythrocytes calpain-1 using Suc-Leu-Tyr-AMC as substrate by kinetic fluorescence assay; conditions: read-out: Ki
T1 sequence (P07384 whole entry): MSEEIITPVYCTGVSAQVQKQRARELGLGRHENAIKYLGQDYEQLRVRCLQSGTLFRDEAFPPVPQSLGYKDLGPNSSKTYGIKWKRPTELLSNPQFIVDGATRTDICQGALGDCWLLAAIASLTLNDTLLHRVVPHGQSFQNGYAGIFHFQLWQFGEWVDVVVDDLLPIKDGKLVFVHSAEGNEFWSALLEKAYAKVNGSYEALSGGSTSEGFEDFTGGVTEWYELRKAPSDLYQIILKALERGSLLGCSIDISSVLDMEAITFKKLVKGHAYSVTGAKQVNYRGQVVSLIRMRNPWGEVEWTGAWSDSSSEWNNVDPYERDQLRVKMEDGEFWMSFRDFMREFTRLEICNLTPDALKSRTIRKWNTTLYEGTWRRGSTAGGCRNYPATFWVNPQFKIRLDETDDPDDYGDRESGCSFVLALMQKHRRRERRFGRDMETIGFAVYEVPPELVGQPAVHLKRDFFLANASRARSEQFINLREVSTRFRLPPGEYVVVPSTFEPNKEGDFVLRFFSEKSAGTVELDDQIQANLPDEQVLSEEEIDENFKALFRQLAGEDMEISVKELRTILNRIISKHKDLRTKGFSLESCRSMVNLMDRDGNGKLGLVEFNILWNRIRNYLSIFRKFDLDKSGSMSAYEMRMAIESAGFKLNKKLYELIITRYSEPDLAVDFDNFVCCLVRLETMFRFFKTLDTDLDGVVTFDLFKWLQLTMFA

[2] = Selectivity ratio of Ki for human liver cathepsin B to Ki for human erythrocytes calpain-1
Homo sapiens [3] = species on record: Homo sapiens; assay: Selectivity ratio of Ki for recombinant human procathepsin K expressed in Escherichia coli to Ki for human erythrocytes calpain-1
Method in brief: (§1)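 Ki ratios from kinetic fluorescence assays. Cathepsins B (0.25 nM), L (1 nM), K (3 nM) and S (0.5 nM) in MES buffer at pH 6.0. All at room temperature; Ki by Cheng-Prusoff.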

[4] = Selectivity ratio of Ki for human liver cathepsin L to Ki for human erythrocytes calpain-1
Homo sapiens [5] = species on record: Homo sapiens; assay: Selectivity ratio of Ki for recombinant human cathepsin S expressed in Escherichia coli to Ki for human erythrocytes calpain-1; method in brief: as §1
[6] = molecular target: T2, Calpain-1 catalytic subunit (Rattus norvegicus) (UniProt P97571); assay: (§2) Inhibition of calpain-1 in rat hippocampal slices assessed as prevention of NMDA-induced spectrin cleavage preincubated for 30 mins followed by NMDA addition measured after 5 hrs by Western blot analysis
T2 sequence (whole entry): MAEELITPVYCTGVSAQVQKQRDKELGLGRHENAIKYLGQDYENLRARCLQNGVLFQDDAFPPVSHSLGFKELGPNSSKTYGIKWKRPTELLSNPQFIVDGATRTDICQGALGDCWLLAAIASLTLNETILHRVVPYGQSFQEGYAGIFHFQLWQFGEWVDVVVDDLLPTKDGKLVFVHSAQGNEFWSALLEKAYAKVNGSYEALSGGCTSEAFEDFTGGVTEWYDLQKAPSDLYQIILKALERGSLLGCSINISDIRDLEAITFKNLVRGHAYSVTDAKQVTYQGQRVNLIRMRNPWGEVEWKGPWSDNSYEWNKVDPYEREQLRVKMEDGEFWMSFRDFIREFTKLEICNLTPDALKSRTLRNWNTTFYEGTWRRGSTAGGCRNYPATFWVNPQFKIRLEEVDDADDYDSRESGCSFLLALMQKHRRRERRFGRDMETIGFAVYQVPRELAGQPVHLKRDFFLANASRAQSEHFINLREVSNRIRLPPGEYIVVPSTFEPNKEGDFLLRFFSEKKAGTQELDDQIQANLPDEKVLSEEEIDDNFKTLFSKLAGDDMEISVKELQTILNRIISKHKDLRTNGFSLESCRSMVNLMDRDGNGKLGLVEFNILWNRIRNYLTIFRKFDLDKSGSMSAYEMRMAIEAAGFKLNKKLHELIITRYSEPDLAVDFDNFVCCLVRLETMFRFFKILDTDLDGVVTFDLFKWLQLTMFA
Method in brief: (§3)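 Organotypic rat hippocampal slice cultures kept 6–8 days in 2% serum medium; 30 min inhibitor pre-incubation, then 10 µM NMDA for 5 h at 34°C, 5% CO2. Slices lysed; 150/145 kDa spectrin breakdown products quantified by densitometric Western blot with anti-spectrin alpha chain antibody.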

[7] = molecular target: T3, Calpain-1 catalytic subunit (Rattus norvegicus, UniProt P97571); assay: as §2; method in brief: as §3
T3 sequence (P97571 whole entry): T2 sequence (whole entry)

[8] = Solubility of the compound; assay type: physicochemical
[9] = molecular target: T4, Calpain-1 catalytic subunit (Homo sapiens) (UniProt P07384); assay: Inhibition of human erythrocytes calpain-1 using Suc-Leu-Tyr-AMC as substrate in presence of up to 10 mM glutathione by kinetic fluorescence assay
T4 sequence (whole entry): T1 sequence (P07384 whole entry)

[10] = Thiol reactivity using recombinant human full length 13C-labeled La antigen (100 to 324 residues) expressed in Escherichia coli BL21(DE3) by ALARM NMR
[11] = Inhibition of human liver cathepsin L using Z-Phe-Arg-AMC as substrate by kinetic fluorescence assay
Cathepsin S = Cathepsin S (Homo sapiens, UniProt P25774); assay: Inhibition of human cathepsin S expressed in Escherichia coli using Z-Val-Val-Arg-AMC as substrate by kinetic fluorescence assay
Cathepsin B = Cathepsin B (Homo sapiens, UniProt P07858); assay: Inhibition of human liver cathepsin B using Z-Phe-Arg-AMC as substrate by kinetic fluorescence assay
Cathepsin K = molecular target: T5, Cathepsin K (Homo sapiens, UniProt P43235); assay: Inhibition of human procathepsin K expressed in Escherichia coli using Z-Gly-Pro-Arg-AMC as substrate by kinetic fluorescence assay
T5 sequence (P43235 whole entry): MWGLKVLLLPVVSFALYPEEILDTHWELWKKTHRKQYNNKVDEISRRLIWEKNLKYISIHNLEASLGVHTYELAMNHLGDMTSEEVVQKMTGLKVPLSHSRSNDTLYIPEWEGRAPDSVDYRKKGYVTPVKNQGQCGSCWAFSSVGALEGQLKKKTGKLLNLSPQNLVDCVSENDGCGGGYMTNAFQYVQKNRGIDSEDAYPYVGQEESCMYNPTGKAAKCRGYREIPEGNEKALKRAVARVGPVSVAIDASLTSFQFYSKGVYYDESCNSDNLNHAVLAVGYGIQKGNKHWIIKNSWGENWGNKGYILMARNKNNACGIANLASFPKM
Method in brief: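 Cathepsin K at 3 nM, activated from E. coli-expressed recombinant human procathepsin K. Substrate 10 µM Z-Gly-Pro-Arg-AMC in MES/EDTA/Brij 35/L-cysteine buffer, pH 6.0, room temperature. Ki obtained via Cheng-Prusoff from IC50. Mean of 2–4 curves.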

[12] = molecular target: Cathepsin C (Dipeptidyl peptidase 1) (Homo sapiens, UniProt P53634); assay: Inhibition of Cathepsin C (unknown origin) at 10 uM
[13] = molecular target: T6, Pro-cathepsin H (Homo sapiens) (UniProt P09668); assay: Inhibition of Cathepsin H (unknown origin) at 10 uM
T6 sequence (whole entry): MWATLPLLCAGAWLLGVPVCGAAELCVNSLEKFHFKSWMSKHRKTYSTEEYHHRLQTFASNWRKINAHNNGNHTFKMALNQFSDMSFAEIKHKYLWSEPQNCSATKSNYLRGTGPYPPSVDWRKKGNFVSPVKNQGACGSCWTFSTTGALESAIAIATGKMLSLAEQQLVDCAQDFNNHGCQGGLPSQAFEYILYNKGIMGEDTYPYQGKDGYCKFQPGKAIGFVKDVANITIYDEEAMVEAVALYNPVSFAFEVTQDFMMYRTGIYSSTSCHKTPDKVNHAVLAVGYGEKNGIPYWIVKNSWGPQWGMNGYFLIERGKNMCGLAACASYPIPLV

Chain of Cathepsin C (Dipeptidyl peptidase 1) (P53634 25-134 limits assumed): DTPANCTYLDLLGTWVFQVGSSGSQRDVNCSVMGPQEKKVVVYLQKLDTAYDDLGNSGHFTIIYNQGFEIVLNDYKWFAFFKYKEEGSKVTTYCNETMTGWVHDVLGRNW
Chain of Cathepsin C (Dipeptidyl peptidase 1) (P53634 231-394 limits assumed): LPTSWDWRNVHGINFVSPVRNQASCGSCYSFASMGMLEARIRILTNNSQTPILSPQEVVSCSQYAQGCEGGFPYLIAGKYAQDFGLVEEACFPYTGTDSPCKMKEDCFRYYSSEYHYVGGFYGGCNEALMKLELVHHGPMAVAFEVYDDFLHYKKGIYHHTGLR
Chain of Cathepsin C (Dipeptidyl peptidase 1) (P53634 395-463 limits assumed): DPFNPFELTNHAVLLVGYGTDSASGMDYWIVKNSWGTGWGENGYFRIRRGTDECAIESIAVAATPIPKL
Chain of Cathepsin S (P25774 whole entry): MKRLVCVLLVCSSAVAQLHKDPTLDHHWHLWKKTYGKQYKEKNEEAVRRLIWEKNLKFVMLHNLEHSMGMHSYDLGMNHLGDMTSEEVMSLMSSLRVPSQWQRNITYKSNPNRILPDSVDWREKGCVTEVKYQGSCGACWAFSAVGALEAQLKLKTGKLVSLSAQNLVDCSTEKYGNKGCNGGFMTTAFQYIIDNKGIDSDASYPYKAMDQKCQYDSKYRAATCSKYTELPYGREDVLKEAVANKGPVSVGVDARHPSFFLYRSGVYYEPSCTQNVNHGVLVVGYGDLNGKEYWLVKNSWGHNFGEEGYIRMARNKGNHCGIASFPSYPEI

Row | Ki [1] | fIC50 [6] | IC50 [7] | solubility [8] | inhibition [9] | Ki [11] | Ki (Cathepsin S) | Ki (Cathepsin B) | Ki (Cathepsin K) | inhibition at 10 µM [12] | inhibition [13] | Compound | Ratio Ki [2] | Ratio Ki (Homo sapiens [3]) | Ratio Ki [4] | Ratio Ki (Homo sapiens [5]) | Thiol reactivity [10]
1 | 0.008 µM | 65 nM | 2.02 µM | Insoluble | Active |  |  |  |  |  |  | NC(=O)C(=O)C(Cc1ccccc1)NC(=O)c1cccnc1-n1cc2c(n1)-c1ccccc1OC2 (stereo not drawn) | 29 | 47 | 278 | > 500 | Metabolite not detected
2 | 0.056 µM |  |  |  | Active | 0.137 µM | 3.29 µM | 0.028 µM | 0.0018 µM | 94% | 84% | CCN(CC)Cc1ccc(/C=C/c2ccccc2C(=O)NC(Cc2ccccc2)C(=O)C(N)=O)cc1 (stereo not drawn) | <1 | < 0.1 | 2.5 | 59 | Metabolite not detected

— ChEMBL document CHEMBL4038338 (J Med Chem, 2017)
